The text below walks through data of publication PMC7017412 (ACS Omega, 2020).

In general, Kd refers to the free concentration of one partner at which half of the binding sites on the other are occupied at equilibrium, for simple one-to-one binding. A low value points to higher affinity. The Km is the substrate concentration at which the rate is half of its maximum.

Where a chain is given by its changes, count along the chain named.

In assay [1] the target is T1, F105Y hTMPK (Homo sapiens, UniProt P23919, F105Y).
T1 sequence (P23919 1-212 F105Y): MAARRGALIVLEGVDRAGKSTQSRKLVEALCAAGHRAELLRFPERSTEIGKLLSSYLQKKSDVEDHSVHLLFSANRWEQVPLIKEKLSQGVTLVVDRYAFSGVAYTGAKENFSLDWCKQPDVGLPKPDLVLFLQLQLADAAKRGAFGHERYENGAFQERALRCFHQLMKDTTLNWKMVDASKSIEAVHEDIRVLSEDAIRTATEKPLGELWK
As to the kind of experiment: ADP binding constants by two-dimensional NMR lineshape fitting of ADP titration. The note with it: for Kd / koff: 34 °C, pH 6.9. An outline of the steps:
(§1)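 ILV methyl-labelled (13CH3/13CHD2) His-tagged hTMPK was expressed in E. coli and purified by cobalt affinity and cation exchange. Samples were in D2O with 20 mM MES, 150 mM NaCl, 10 mM MgCl2, 1 mM DTT, pH 6.9, plus 2 mM TMP or AZTMP. Protein was WT 0.8 mM and F105Y 0.4 mM. ADP was titrated at 0–2.4 ligand:protein across a 1H–13C HMQC series at 34 °C. KD and koff came from 2D lineshape fitting of five shifting methyl peaks (2-state model) with bootstrap errors.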

Assay [2] has as its target T2, WT hTMPK (Homo sapiens, UniProt P23919).
T2 sequence (P23919 1-212): T1 sequence (P23919 1-212 F105Y) with Y105F
The assay is described as above. The note with it: for Kd / koff: 34 °C, pH 6.9. An outline of the steps:
as §1

Assay [3] concerns the target T2, WT hTMPK. In kind it is binding. The settings on record: WT–AZTMP, 2 mM ADP, Ile184δ1 CPMG RD. An outline of the steps: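 Ile184δ1 CHD2 methyl 1H CPMG dispersion was run at 34 °C on a WT–AZTMP sample with 2 mM ADP, in pH 6.9 MES/MgCl2 D2O buffer. Trelax was 40 ms with ncyc 1–78. pa and kex were fitted by grid search to the full exchange equation, and koff was derived from them. Errors are ±2 standard error from 100 bootstrap resampled datasets.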

The next assay concerns TMPK from yeast (ScTMPK). The settings on record: cited from earlier work.
Assay [4] has as its target T1, F105Y hTMPK. The settings on record: cited from earlier work.
For assay [5], the target named is T2, WT hTMPK. The settings on record: cited from earlier work.

As for `Nc1ncnc2c1ncn2[C@@H]1O[C@H](COP(=O)(O)OP(=O)(O)O)[C@@H](O)[C@H]1O` [ADP], the Kd amounted to 4.4 ± 1.7 µM at F105Y hTMPK [1] (ADP binding to F105Y hTMPK with 2 mM AZTMP bound), 4.2 ± 1.3 µM at F105Y hTMPK [1] (ADP binding to F105Y hTMPK with 2 mM TMP bound), 15 ± 1 µM at WT hTMPK [2] (ADP binding to WT hTMPK with 2 mM AZTMP bound) and 15 ± 2.1 µM at WT hTMPK [2] (ADP binding to WT hTMPK with 2 mM TMP bound). For the same compound, the koff on F105Y hTMPK [1] (ADP off-rate from F105Y hTMPK with 2 mM AZTMP bound) turned out to be 0.20 ± 0.9 s^–1; on F105Y hTMPK [1] (ADP off-rate from F105Y hTMPK with 2 mM TMP bound), 2.7 ± 0.8 s^–1; on WT hTMPK [2] (ADP off-rate from WT hTMPK with 2 mM AZTMP bound), 24 ± 0.8 s^–1; on WT hTMPK [2] (ADP off-rate from WT hTMPK with 2 mM TMP bound) it was 12 ± 0.7 s^–1. On F105Y hTMPK [1] (F105Y hTMPK), the “reduced ADP off-rate (koff) with AZTMP bound relative to TMP bound” value came out at 15 fold. Besides, the “faster ADP off-rate (koff) with AZTMP bound than with TMP bound” value at WT hTMPK [2] (WT hTMPK) turned out to be 2 fold. In addition, the “koff estimated from kex and pa” value at WT hTMPK [3] is 31 ± 5.1 s^–1.

As for `Cc1cn([C@H]2C[C@H](O)[C@@H](COP(=O)(O)O)O2)c(=O)[nH]c1=O` [TMP, thymidine monophosphate], the kCAT in the assay with TMPK from yeast (ScTMPK) is recorded as 35 s^–1; on F105Y hTMPK [4] (F105Y hTMPK, substrate phosphorylation) it was 0.17 s^–1; on WT hTMPK [5] (substrate phosphorylation), 0.73 s^–1. The Km is 4.2 µM at F105Y hTMPK [4] (F105Y hTMPK) and 6.3 µM on WT hTMPK [5]. Moreover, the “reduction of activity toward TMP by Phe105Tyr mutation” value on F105Y hTMPK [4] (F105Y vs WT hTMPK) is on record as 4 fold.
